Measurements published in ChEMBL document CHEMBL2331342, “Synthesis, in vitro antiplatelet activity and molecular modelling studies of 10-substituted 2-(1-piperazinyl)pyrimido[1,2-a]benzimidazol-4(10H)-ones” (Eur J Med Chem, 2013).

Tests used:
Assay type in all cases: functional, cell-free
[1] = Antiplatelet activity against collagen ADP-induced platelet aggregation in human plasma preincubated for 2 mins before addition of inducer by turbidimetric method
Method in brief: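 Citrated PRP (blood:130 mM trisodium citrate 9:1, centrifuged 100 g for 30 min) from healthy human donors. Compound or DMSO preincubation at 37 °C for 2 min before ADP (final 5.0 μM). Turbidimetric (Born) read of light transmission after 3 min. IC50 from ≥5-concentration inhibition curve against solvent control; mean ±SD over at least five platelet batches.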

[2] = Antiplatelet activity against collagen A23187-induced platelet aggregation in human plasma preincubated for 2 mins before addition of inducer by turbidimetric method
Method in brief: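 Human PRP from citrated blood of healthy volunteers (9:1 with 130 mM trisodium citrate, spun 100 g 30 min). Preincubated with compound or DMSO 37 °C 2 min, then A23187 added (final 20.0 μM). Born turbidimetric aggregometry; light transmission at 3 min. At least five concentrations; IC50 from inhibition–concentration curve versus solvent control, mean ±SD of at least five platelet batches.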

[3] = Antiplatelet activity against collagen collagen-induced platelet aggregation in human plasma preincubated for 2 mins before addition of inducer by turbidimetric method
Method in brief: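 Platelet-rich plasma prepared from healthy volunteers' blood in 130 mM trisodium citrate (9:1), centrifuged 100 g, 30 min. After 2 min at 37 °C with compound or DMSO, bovine tendon collagen added (final 5.0 μg/mL). Born turbidimetric method, light transmission at 3 min. IC50 derived from inhibition–concentration curve (≥5 concentrations) relative to solvent control; mean ±SD, ≥5 platelet batches.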

Row | SMILES | IC50 [1] | IC50 [2] | IC50 [3]
1 | O=C1CCc2cc(OCCCCc3nnnn3C3CCCCC3)ccc2N1 [CILOSTAZOL] | 73 µM | 109 µM | 40 µM
2 | Cc1[nH]c(=O)c(C#N)cc1-c1ccncc1 [MILRINONE] | 11 µM | 14 µM | 12 µM
3 | O=c1cc(N2CCNCC2)nc2oc3ccc(Cl)cc3n12 | 3.6 µM | 13 µM | 8.8 µM
4 | CC(C)n1c2ccccc2n2c(=O)cc(N3CCNCC3)nc12 | 116 µM | 142 µM | 77 µM
5 | O=c1cc(N2CCNCC2)nc2n(CCc3ccccc3)c3ccccc3n12 | 53 µM | 75 µM | 15 µM
6 | O=c1cc(N2CCNCC2)nc2n(Cc3ccncc3)c3ccccc3n12 | 15 µM | 32 µM | 21 µM
7 | CCN(CC)c1cc(=O)nc2n(CC)c3ccccc3n12 | > 1000 µM | 415 µM | 75 µM
8 | CN(C)CCn1c2ccccc2n2c(=O)cc(N3CCNCC3)nc12 | 36 µM | 41 µM | 8 µM
9 | CCN(CC)c1cc(=O)n2c3ccccc3n(CC)c2n1 | > 1000 µM | > 1000 µM | 75 µM
10 | CSCn1c2ccccc2n2c(=O)cc(N3CCNCC3)nc12 | 26 µM | 60 µM | 31 µM
11 | CC(=O)Oc1ccccc1C(=O)O [ASPIRIN] | > 1000 µM | > 1000 µM | 183 µM
12 | O=c1cc(N2CCNCC2)nc2n(Cc3cccnc3)c3ccccc3n12 | 15 µM | 23 µM | 9 µM
13 | CCN(CC)CCn1c2ccccc2n2c(=O)cc(N3CCNCC3)nc12 | 16 µM | 13 µM | 13 µM
14 | O=c1cc(N2CCNCC2)nc2n(CCN3CCOCC3)c3ccccc3n12 | 12 µM | 11 µM | 15 µM
15 | O=c1cc(N2CCNCC2)nc2n(Cc3ccccc3)c3ccccc3n12 | 90 µM | 143 µM | 27 µM
16 | O=c1cc(N2CCNCC2)nc2n(CCN3CCCC3)c3ccccc3n12 | 16 µM | 42 µM | 28 µM
17 | O=c1cc(N2CCNCC2)nc2n(Cc3ccccn3)c3ccccc3n12 | 19 µM | 38 µM | 30 µM
18 | CC(c1ccccc1)n1c2ccccc2n2c(=O)cc(N3CCNCC3)nc12 (stereo not drawn) | 163 µM | 175 µM | 172 µM
19 | CCCn1c2ccccc2n2c(=O)cc(N3CCNCC3)nc12 | 62 µM | 50 µM | 50 µM
20 | CCn1c2ccccc2n2c(=O)cc(N3CCNCC3)nc12 | 127 µM | 206 µM | 55 µM
21 | COc1c(C)cnc(Cn2c3ccccc3n3c(=O)cc(N4CCNCC4)nc23)c1C | 33 µM | 56 µM | 49 µM
